Measured values from ChEMBL document CHEMBL3576822 (J Med Chem, 2015).
Non-standard residues stand in square brackets, D forms with d. Residues, ends and D or L forms follow the SMILES beside them. ξ: configuration not given here. ξDap = NCC(N)C(=O)O

Columns and labels:
[1] = molecular target: T1, Neuropeptide Y receptor type 2 (Homo sapiens, UniProt P49146); test: Displacement of [125I]PYY from human neuropeptide Y Y2 receptor expressed in HEK293 cells cotransfected with eYFP fusion protein after 2 hrs by competitive receptor binding assay; type: cell-based; details: hek293
T1 sequence (P49146 whole entry): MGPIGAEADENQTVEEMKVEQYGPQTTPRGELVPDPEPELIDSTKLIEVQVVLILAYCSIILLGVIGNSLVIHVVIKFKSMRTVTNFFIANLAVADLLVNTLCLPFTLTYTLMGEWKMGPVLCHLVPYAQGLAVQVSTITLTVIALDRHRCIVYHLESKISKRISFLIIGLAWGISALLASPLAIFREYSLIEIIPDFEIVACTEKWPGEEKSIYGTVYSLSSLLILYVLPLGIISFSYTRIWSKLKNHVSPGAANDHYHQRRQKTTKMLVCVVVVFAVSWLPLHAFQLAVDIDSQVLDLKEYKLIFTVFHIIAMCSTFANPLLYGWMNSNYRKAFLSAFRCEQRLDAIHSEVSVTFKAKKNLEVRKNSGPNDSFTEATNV
Procedure, shortened: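 Competitive binding against 125I-PYY in HEK-293 cells stably expressing human Y2 receptor; concentration-response curves.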

[2] = molecular target: T2, Growth hormone secretagogue receptor type 1 (Homo sapiens, UniProt Q92847); test: Inverse agonist activity at human GHSR1a receptor expressed in COS-7 cells assessed as inositol phosphate accumulation after 2 hrs by anion exchange chromatography; type: functional, cell-based
[3] = molecular target: T2, Growth hormone secretagogue receptor type 1; test: Displacement of [125I]ghrelin from human eYFP-fused ghrelin receptor expressed in COS7 cells after 75 mins by competitive receptor binding assay; type: cell-based, COS-7; details: cos-7
[4] = molecular target: T1, Neuropeptide Y receptor type 2; test: Agonist activity at human neuropeptide Y Y2 receptor expressed in COS-7 cells cotransfected with chimeric Gi/q protein assessed as inositol phosphate accumulation after 2 hrs by anion exchange chromatography; type: functional, cell-based
Procedure, shortened: (§1)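 Inositol phosphate turnover in COS-7 cells stably co-expressing human Y2 receptor and chimeric Gi/q protein; concentration-response curves, responses as % of maximum Y2 activity; SEM over two biological replicates.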

[5] = molecular target: T2, Growth hormone secretagogue receptor type 1; test: Inverse agonist activity at human GHSR1a receptor expressed in COS-7 cells assessed as inositol phosphate accumulation after 2 hrs by anion exchange chromatography relative to control; type: functional, cell-based
[6] = molecular target: T3, Neuropeptide Y receptor type 2 (Homo sapiens) (UniProt P49146); test: Agonist activity at human neuropeptide Y Y2 receptor expressed in COS-7 cells cotransfected with chimeric Gi/q protein assessed as inositol phosphate accumulation after 2 hrs by anion exchange chromatography relative to control; type: functional, cell-based; procedure, shortened: as §1
T3 sequence (whole entry): T1 sequence (P49146 whole entry)

[7] = molecular target: Neuropeptide Y receptor type 4 (Homo sapiens) (UniProt P50391); test: Agonist activity at human neuropeptide Y Y4 receptor expressed in COS-7 cells cotransfected with chimeric Gi/q protein assessed as inositol phosphate accumulation at 1 uM after 2 hrs by anion exchange chromatography; type: functional, cell-based
Procedure, shortened: (§2)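 COS-7 cells stably co-expressing the corresponding human Y receptor plus a chimeric Gi/q protein; single high concentration tested in inositol phosphate accumulation; response as % of NPY response at each receptor; SEM over two biological replicates.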

[8] = molecular target: T4, Neuropeptide Y receptor type 1 (Homo sapiens) (UniProt P25929); test: Agonist activity at human neuropeptide Y Y1 receptor expressed in COS-7 cells cotransfected with chimeric Gi/q protein assessed as inositol phosphate accumulation at 1 uM after 2 hrs by anion exchange chromatography; type: functional, cell-based; procedure, shortened: as §2
T4 sequence (whole entry): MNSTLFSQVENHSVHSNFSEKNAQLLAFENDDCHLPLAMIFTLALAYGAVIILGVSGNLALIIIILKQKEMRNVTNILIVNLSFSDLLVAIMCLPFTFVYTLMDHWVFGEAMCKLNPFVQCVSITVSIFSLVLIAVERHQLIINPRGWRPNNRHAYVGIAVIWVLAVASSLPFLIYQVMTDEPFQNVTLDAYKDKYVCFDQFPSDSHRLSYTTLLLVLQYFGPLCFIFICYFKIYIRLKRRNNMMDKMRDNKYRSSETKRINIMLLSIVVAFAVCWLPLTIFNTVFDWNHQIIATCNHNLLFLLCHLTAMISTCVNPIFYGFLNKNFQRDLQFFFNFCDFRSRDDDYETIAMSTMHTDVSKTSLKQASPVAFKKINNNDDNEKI

[9] = molecular target: T5, Neuropeptide Y receptor type 5 (Homo sapiens) (UniProt Q15761); test: Agonist activity at human neuropeptide Y Y5 receptor expressed in COS-7 cells cotransfected with chimeric Gi/q protein assessed as inositol phosphate accumulation at 1 uM after 2 hrs by anion exchange chromatography; type: functional, cell-based; procedure, shortened: as §2
T5 sequence (whole entry): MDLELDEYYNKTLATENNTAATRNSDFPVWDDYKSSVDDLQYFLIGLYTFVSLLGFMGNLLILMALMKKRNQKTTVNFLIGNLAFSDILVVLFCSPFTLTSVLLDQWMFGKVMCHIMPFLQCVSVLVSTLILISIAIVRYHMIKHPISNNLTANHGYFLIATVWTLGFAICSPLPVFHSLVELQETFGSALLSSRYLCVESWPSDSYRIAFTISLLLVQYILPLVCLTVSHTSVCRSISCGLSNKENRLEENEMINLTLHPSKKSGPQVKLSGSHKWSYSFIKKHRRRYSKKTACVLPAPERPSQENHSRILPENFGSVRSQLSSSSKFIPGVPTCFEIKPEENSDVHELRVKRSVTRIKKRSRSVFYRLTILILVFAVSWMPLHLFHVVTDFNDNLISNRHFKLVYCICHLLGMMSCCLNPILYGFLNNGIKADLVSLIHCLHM

T2 sequence (Q92847 whole entry, the tested form may be a part): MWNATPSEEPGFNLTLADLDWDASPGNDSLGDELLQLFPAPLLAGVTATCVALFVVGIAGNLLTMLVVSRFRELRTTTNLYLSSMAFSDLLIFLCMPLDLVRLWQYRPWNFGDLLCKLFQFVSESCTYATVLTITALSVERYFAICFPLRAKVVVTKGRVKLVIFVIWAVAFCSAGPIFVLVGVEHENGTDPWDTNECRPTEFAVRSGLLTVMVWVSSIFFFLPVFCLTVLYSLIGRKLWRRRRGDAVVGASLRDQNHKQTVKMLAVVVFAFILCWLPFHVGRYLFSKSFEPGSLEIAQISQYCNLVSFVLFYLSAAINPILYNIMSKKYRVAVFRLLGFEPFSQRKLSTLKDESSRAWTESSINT
Neuropeptide Y receptor type 4 (Homo sapiens), sequence (P50391 whole entry): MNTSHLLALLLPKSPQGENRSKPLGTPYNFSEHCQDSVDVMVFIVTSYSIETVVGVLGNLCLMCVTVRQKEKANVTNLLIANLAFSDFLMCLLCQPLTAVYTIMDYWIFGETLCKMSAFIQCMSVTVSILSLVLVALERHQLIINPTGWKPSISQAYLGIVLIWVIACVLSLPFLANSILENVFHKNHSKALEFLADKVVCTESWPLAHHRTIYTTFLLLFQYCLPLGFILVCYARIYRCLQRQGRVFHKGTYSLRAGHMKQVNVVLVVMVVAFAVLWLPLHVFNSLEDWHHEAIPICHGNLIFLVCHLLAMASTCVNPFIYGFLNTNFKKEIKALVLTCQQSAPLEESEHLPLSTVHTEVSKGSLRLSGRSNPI

SMILES: CC(=O)N[C@@H](CNC(=O)CCC(=O)N[C@@H](CCCCN)C(=O)N[C@@H](CCCCN)C(=O)N[C@H](Cc1cccc2ccccc12)C(=O)N[C@@H](Cc1ccccc1)C(=O)N[C@H](Cc1c[nH]c2ccccc12)C(=O)N[C@@H](CC(C)C)C(=O)N[C@@H](CC(C)C)C(N)=O)C(=O)N[C@@H](CC(C)C)C(=O)N[C@@H](CCCNC(=N)N)C(=O)N[C@@H](Cc1cnc[nH]1)C(=O)N[C@@H](Cc1ccc(O)cc1)C(=O)N[C@@H](CC(C)C)C(=O)N[C@@H](CC(N)=O)C(=O)N[C@@H](CC(C)C)C(=O)N[C@@H](CC(C)C)C(=O)N[C@H](C(=O)N[C@@H](CCCNC(=N)N)C(=O)N[C@@H](CCC(N)=O)C(=O)N[C@@H](CCCNC(=N)N)C(=O)N[C@@H](Cc1ccc(O)cc1)C(N)=O)[C@@H](C)O
- IC50 [1]: 9.7 nM
- EC50 ([2]; cos-7): 110 nM
- IC50 [3]: 70.4 nM
- EC50 ([4]; cos-7): 2 nM

SMILES: CC(C)C[C@H](NC(=O)[C@H](CC(C)C)NC(=O)[C@@H](Cc1c[nH]c2ccccc12)NC(=O)[C@H](Cc1ccccc1)NC(=O)[C@H](Cc1cccc2ccccc12)NC(=O)[C@H](CCCCN)NC(=O)CCC(=O)O)C(N)=O
- Efficacy [5]: 88%

SMILES: CC(=O)N[C@@H](CCCCN)C(=O)N[C@@H](CC(C)C)C(=O)N[C@@H](CCCNC(=N)N)C(=O)N[C@@H](Cc1cnc[nH]1)C(=O)N[C@@H](Cc1ccc(O)cc1)C(=O)N[C@@H](CC(C)C)C(=O)N[C@@H](CC(N)=O)C(=O)N[C@@H](CC(C)C)C(=O)N[C@@H](CC(C)C)C(=O)N[C@H](C(=O)N[C@@H](CCCNC(=N)N)C(=O)N[C@@H](CCC(N)=O)C(=O)N[C@@H](CCCNC(=N)N)C(=O)N[C@@H](Cc1ccc(O)cc1)C(N)=O)[C@@H](C)O (Ac-KLRHYLNLLTRQRY-NH2)
- Efficacy [6]: 68%
- EC50 [2]: > 1000 nM
- EC50 [4]: 0.5 nM

SMILES: CC(C)C[C@H](NC(=O)[C@@H](Cc1c[nH]c2ccccc12)NC(=O)[C@H](Cc1ccccc1)NC(=O)[C@@H](Cc1cccc2ccccc12)NC(=O)[C@@H](N)CCCCN)C(=O)N[C@@H](CC(N)=O)C(=O)O
- EC50 ([2]; cos-7): 189 nM

SMILES: CC(C)C[C@H](NC(=O)[C@@H](Cc1c[nH]c2ccccc12)NC(=O)[C@H](Cc1ccccc1)NC(=O)[C@H](Cc1cccc2ccccc12)NC(=O)[C@@H](N)CCCCN)C(=O)N[C@@H](CCC(N)=O)C(=O)O
- Efficacy [5]: 92%

SMILES: CC(=O)NC(CN)C(=O)N[C@@H](CC(C)C)C(=O)N[C@@H](CCCNC(=N)N)C(=O)N[C@@H](Cc1cnc[nH]1)C(=O)N[C@@H](Cc1ccc(O)cc1)C(=O)N[C@@H](CC(C)C)C(=O)N[C@@H](CC(N)=O)C(=O)N[C@@H](CC(C)C)C(=O)N[C@@H](CC(C)C)C(=O)N[C@H](C(=O)N[C@@H](CCCNC(=N)N)C(=O)N[C@@H](CCC(N)=O)C(=O)N[C@@H](CCCNC(=N)N)C(=O)N[C@@H](Cc1ccc(O)cc1)C(N)=O)[C@@H](C)O (some centres undefined) (Ac-[ξDap]LRHYLNLLTRQRY-NH2)
- Efficacy [6]: 77%
- EC50 [4]: 0.4 nM

SMILES: CC(C)C[C@H](NC(=O)[C@H](CC(C)C)NC(=O)[C@@H](Cc1c[nH]c2ccccc12)NC(=O)[C@H](Cc1ccccc1)NC(=O)[C@@H](Cc1cccc2ccccc12)NC(=O)[C@H](CCCCN)NC(=O)CCC(=O)O)C(N)=O
- EC50 ([2]; cos-7): 29 nM
- EC50 ([4]; cos-7): > 1000 nM

SMILES: CC(C)C[C@H](NC(=O)[C@@H](Cc1c[nH]c2ccccc12)NC(=O)[C@H](Cc1ccccc1)NC(=O)[C@H](Cc1cccc2ccccc12)NC(=O)[C@@H](N)CCCCN)C(=O)N[C@@H](CC(N)=O)C(=O)O
- Efficacy [5]: 86%

SMILES: CC(=O)NC(CNC(=O)CCC(=O)N[C@@H](CCCCN)C(=O)N[C@@H](CCCCN)C(=O)N[C@@H](Cc1cccc2ccccc12)C(=O)N[C@@H](Cc1ccccc1)C(=O)N[C@H](Cc1c[nH]c2ccccc12)C(=O)N[C@@H](CC(C)C)C(=O)N[C@@H](CC(C)C)C(N)=O)C(=O)N[C@@H](CC(C)C)C(=O)N[C@@H](CCCNC(=N)N)C(=O)N[C@@H](Cc1cnc[nH]1)C(=O)N[C@@H](Cc1ccc(O)cc1)C(=O)N[C@@H](CC(C)C)C(=O)N[C@@H](CC(N)=O)C(=O)N[C@@H](CC(C)C)C(=O)N[C@@H](CC(C)C)C(=O)N[C@H](C(=O)N[C@@H](CCCNC(=N)N)C(=O)N[C@@H](CCC(N)=O)C(=O)N[C@@H](CCCNC(=N)N)C(=O)N[C@@H](Cc1ccc(O)cc1)C(N)=O)[C@@H](C)O (some centres undefined)
- Efficacy [5]: 78%
- Efficacy [7]: < 25%
- Efficacy [8]: < 25%
- Efficacy [6]: 82%
- Efficacy [9]: 33%

SMILES: CC(C)C[C@H](NC(=O)[C@H](CC(C)C)NC(=O)[C@@H](Cc1c[nH]c2ccccc12)NC(=O)[C@H](Cc1ccccc1)NC(=O)[C@H](Cc1cccc2ccccc12)NC(=O)[C@H](CCCCN)NC(=O)[C@H](CCCCN)NC(=O)CCC(=O)O)C(N)=O
- Efficacy [5]: 84%

SMILES: CC(=O)N[C@@H](CCCCNC(=O)CCCCCNC(=O)[C@H](CC(N)=O)NC(=O)[C@H](CC(C)C)NC(=O)[C@@H](Cc1c[nH]c2ccccc12)NC(=O)[C@H](Cc1ccccc1)NC(=O)[C@@H](Cc1cccc2ccccc12)NC(=O)[C@@H](N)CCCCN)C(=O)N[C@@H](CC(C)C)C(=O)N[C@@H](CCCNC(=N)N)C(=O)N[C@@H](Cc1cnc[nH]1)C(=O)N[C@@H](Cc1ccc(O)cc1)C(=O)N[C@@H](CC(C)C)C(=O)N[C@@H](CC(N)=O)C(=O)N[C@@H](CC(C)C)C(=O)N[C@@H](CC(C)C)C(=O)N[C@H](C(=O)N[C@@H](CCCNC(=N)N)C(=O)N[C@@H](CCC(N)=O)C(=O)N[C@@H](CCCNC(=N)N)C(=O)N[C@@H](Cc1ccc(O)cc1)C(N)=O)[C@@H](C)O
- Efficacy [5]: 64%
- EC50 [2]: 267 nM

SMILES: CC(C)C[C@H](NC(=O)[C@H](CC(C)C)NC(=O)[C@@H](Cc1c[nH]c2ccccc12)NC(=O)[C@H](Cc1ccccc1)NC(=O)[C@@H](Cc1cccc2ccccc12)NC(=O)[C@H](CCCCN)NC(=O)[C@H](CCCCN)NC(=O)CCC(=O)O)C(N)=O
- EC50 ([2]; cos-7): 60.2 nM
- EC50 ([4]; cos-7): > 1000 nM

SMILES: CC(=O)N[C@@H](CCCCNC(=O)CCNC(=O)[C@H](CC(N)=O)NC(=O)[C@H](CC(C)C)NC(=O)[C@@H](Cc1c[nH]c2ccccc12)NC(=O)[C@H](Cc1ccccc1)NC(=O)[C@@H](Cc1cccc2ccccc12)NC(=O)[C@@H](N)CCCCN)C(=O)N[C@@H](CC(C)C)C(=O)N[C@@H](CCCNC(=N)N)C(=O)N[C@@H](Cc1cnc[nH]1)C(=O)N[C@@H](Cc1ccc(O)cc1)C(=O)N[C@@H](CC(C)C)C(=O)N[C@@H](CC(N)=O)C(=O)N[C@@H](CC(C)C)C(=O)N[C@@H](CC(C)C)C(=O)N[C@H](C(=O)N[C@@H](CCCNC(=N)N)C(=O)N[C@@H](CCC(N)=O)C(=O)N[C@@H](CCCNC(=N)N)C(=O)N[C@@H](Cc1ccc(O)cc1)C(N)=O)[C@@H](C)O
- Efficacy [5]: 74%
- EC50 [2]: 331 nM

SMILES: CC(C)C[C@H](NC(=O)[C@@H](Cc1c[nH]c2ccccc12)NC(=O)[C@H](Cc1ccccc1)NC(=O)[C@@H](Cc1cccc2ccccc12)NC(=O)[C@@H](N)CCCCN)C(=O)N[C@@H](CCC(N)=O)C(=O)O
- EC50 ([2]; cos-7): 70.2 nM
- EC50 ([4]; cos-7): > 1000 nM
